# Screening results: PubChem, The Scripps Research Institute Molecular Screening Center
# In the library only some 4.7% were active in any assay of this set; here they are far more common.
# HTR2A ag: mouse HTR2A agonism via beta-arrestin recruitment; AID 624169; hit rate 0.66% among 360,000; CHO-K1 mHTR2A beta-arrestin complementation, luminescence; percent of 30 µM serotonin response; activation, % at 7.6 µM;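 active = activation above a run cutoff, the mean activation of all tested compounds plus 3 SD, cut at about 14% in these data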
# AHR activator: activates the human aryl hydrocarbon receptor. hit rate 2.5% among 320,000. AHR-responsive luciferase reporter cells, luminescence. activation, % at 5 µM. P35869; in the data active = activation above about 47%
# Target sequence (P35869 whole entry, looked up): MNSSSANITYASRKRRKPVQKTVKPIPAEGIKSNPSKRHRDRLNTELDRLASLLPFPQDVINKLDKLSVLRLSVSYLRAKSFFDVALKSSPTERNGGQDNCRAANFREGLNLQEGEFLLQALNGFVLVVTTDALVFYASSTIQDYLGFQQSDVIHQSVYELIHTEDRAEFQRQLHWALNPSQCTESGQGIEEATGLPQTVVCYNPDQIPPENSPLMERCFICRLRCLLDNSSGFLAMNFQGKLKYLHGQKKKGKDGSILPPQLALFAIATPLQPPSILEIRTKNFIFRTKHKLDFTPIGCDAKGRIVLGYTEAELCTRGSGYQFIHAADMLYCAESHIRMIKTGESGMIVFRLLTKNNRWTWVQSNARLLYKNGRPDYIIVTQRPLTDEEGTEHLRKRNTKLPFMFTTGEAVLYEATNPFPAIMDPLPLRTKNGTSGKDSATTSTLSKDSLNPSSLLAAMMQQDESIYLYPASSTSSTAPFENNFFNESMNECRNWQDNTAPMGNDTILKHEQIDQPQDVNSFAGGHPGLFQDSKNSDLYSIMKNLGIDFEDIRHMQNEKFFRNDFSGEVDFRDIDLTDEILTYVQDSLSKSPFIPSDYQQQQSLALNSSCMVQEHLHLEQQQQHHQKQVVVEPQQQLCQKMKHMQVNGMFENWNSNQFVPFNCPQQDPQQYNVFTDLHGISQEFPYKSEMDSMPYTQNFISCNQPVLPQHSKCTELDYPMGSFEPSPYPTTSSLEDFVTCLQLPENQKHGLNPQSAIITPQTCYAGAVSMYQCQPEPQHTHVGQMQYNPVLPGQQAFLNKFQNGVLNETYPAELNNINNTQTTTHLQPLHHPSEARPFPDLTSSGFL
# GAA850 FXN act: frataxin GAA850 promoter activation | HEK293 lucGAA850 FXN promoter luciferase reporter, 24 h; percent of 10 µM SAHA response | AID 540364 | activation, % at 6 µM | hit rate 0.56% among 360,000;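 active = activation above the average of all compounds screened plus 3 SD, cutoff fixed separately per campaign, cut at about 7.5% in these data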
# MC4R barr agon: activates human MC4R beta-arrestin recruitment; hit rate 0.98% among 360,000; U2OS MC4R beta-arrestin complementation, luminescence; percent of melanotan II response, DMSO zero; AID 540308; activation, % at 8.9 µM;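 active = activation above a per-plate cutoff, the mean activation of sample wells on that plate plus 3 SD, cut at about 8% in these data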
# MC4R antagonist: blocks human MC4R cAMP signaling; hit rate 0.48% among 360,000; MC4R-expressing cells, MTII-stimulated cAMP, LANCE TR-FRET; inhibition, % at 6.5 µM; P32245;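 active = inhibition above its plate's cutoff, the mean of tested wells on that plate plus 3 SD, cut at about 29% in these data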
#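 System – human MC4R-expressing U2OS cells · Also added – Melanotan II · Dosing – one concentration, 6.5 µM nominal · Timing – 30-min compound, 1-h challenge, 1-h detection, room temperature · Measured by – Eu-cAMP/anti-cAMP TR-FRET, emission 671 nm · Replicates – singlicate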
# Hits are given with their value; - = inactive; . = not tested or not shown.
SMILES,HTR2A ag,AHR activator,GAA850 FXN act,MC4R barr agon,MC4R antagonist
C[C@H](NC(=O)N1C[C@H]2C[C@@H](C1)c1cccc(=O)n1C2)C(=O)Nc1cccc(F)c1,-,-,-,-,-
C[C@@H]1O[C@@H](O[C@H]2C[C@@H](O)[C@]3(CO)[C@@H]4C(CC[C@]3(O)C2)[C@@]2(O)CC[C@H](C3COC(=O)C3)[C@@]2(C)C[C@H]4O)[C@H](O)[C@H](O)[C@H]1O (stereo not given in full),-,-,-,28.3,-
COP(=O)(OC)C(NC(C)=O)C(Cl)(Cl)Cl (stereo not given),-,-,-,-,-
COc1ccc(C(c2nnnn2-c2ccc(OC)cc2)N2CCC(n3c(=O)[nH]c4ccccc43)CC2)cc1 (stereo not given),-,.,.,.,.
COc1ccc2c(c1)CC1(CN2C)C(=O)NC(=O)N(c2ccc(F)cc2)C1=O (stereo not given),-,72.3,-,-,-
Cc1cc(OCC(=O)NCc2ccncc2)c2c3c(c(=O)oc2c1)CCCC3,-,63.6,-,-,-
Clc1ccc(-c2nc3ccc(Cl)cn3c2CN2CCOCC2)cc1,-,62.1,-,-,-
CC(C)(C)c1ccc(O)c(N=Cc2c(O)ccc3ccccc23)c1,-,64.4,-,-,-
C[C@]12CCC3C(CC[C@H]4C[C@@H](O)CC[C@]34C)[C@H]1C=CC2=O (stereo not given in full),-,-,9.4,-,-
Clc1ccccc1Nc1ncnc(-n2cccc2)n1,-,101.4,-,-,-
CN1c2ccc([N+](=O)[O-])cc2CC2(C(=O)NC(=O)N(c3ccc(Br)cc3)C2=O)C1c1ccccc1 (stereo not given),-,75.7,-,-,-
COc1ccc2c(c1)CC1(CN2C)C(=O)NC(=O)N(c2ccc(C)cc2)C1=O (stereo not given),-,52.1,-,-,-
COC[C@H]1OC(=O)c2coc3c2[C@@]1(C)C1=C(C3=O)[C@@H]2CCC(=O)[C@@]2(C)C[C@H]1OC(C)=O,-,.,-,-,-
CN(C)CC(C(=O)Cc1ccccc1)c1ccccc1 (stereo not given),-,.,-,-,-
CN(C)C(=O)Oc1ccc(Br)cc1C(=O)Nc1ccc(F)c(Cl)c1,-,66.9,-,-,-
CCN1CCN(C(=O)COc2cc(=O)n(CC)c3ccccc23)CC1,-,-,-,-,-
COC(=O)C(O)(c1ccc(N=Cc2ccccc2O)c(C)c1)C(F)(F)F (stereo not given),-,-,-,-,-
Nc1c2c(nc3sc4c(c13)CCCC4)CCCCC2,-,57.9,-,-,-
C(#CCN1CCOCC1)COCc1ccccc1,-,-,-,-,-
CCOC(=O)[C@]12Cc3cc(Cl)ccc3[C@H]1N(C1CCCCC1)C(=O)c1cc(OC)ccc12,-,.,.,.,.
CN(C)C(=O)Oc1ccc(Cl)c2ccccc12,-,-,-,-,-
Cc1cccc(N2C(=O)NC(=O)C3(Cc4cc(C)ccc4N(C)C3)C2=O)c1 (stereo not given),-,-,-,-,-
CC(=O)OC(C)(C)/C=C/C(=O)[C@](C)(O)C1[C@H](O)C[C@@]2(C)C3CC=C4C(C[C@H](O)C(=O)C4(C)C)[C@]3(C)C(=O)C[C@]12C (stereo not given in full),16.4,-,-,-,-
Cc1cccc(C(=O)NC(Oc2ccccc2)C(Cl)(Cl)Cl)c1 (stereo not given),-,50.2,-,-,-
CC(=O)O[C@H]1[C@H]2O[C@]23[C@@H]2CC[C@]4(O)C[C@@H](O)CC[C@]4(C)C2CC[C@]3(C)[C@H]1c1ccc(=O)oc1 (stereo not given in full),-,-,-,23.7,-
SMILES,HTR2A ag,AHR activator,GAA850 FXN act,MC4R barr agon,MC4R antagonist
C[C@]12CC[C@H]3C(CCC4(O)CC(O)CC[C@]34C=O)C1=CC[C@H]2c1ccc(=O)oc1 (stereo not given in full),-,-,-,20.6,-
CC12CC[C@H]3[C@@H](CCC4(O)C[C@H](O)CCC34/C=N/NC(=O)c3ccccc3[N+](=O)[O-])C1(O)CCC2C1=CC(=O)OC1 (stereo not given in full),-,-,-,-,-
O=C1NC(=O)C(=Cc2ccc(-c3ccc(S(=O)(=O)N4CCOCC4)cc3)o2)C(=O)N1,-,-,-,-,35.9
CCn1c(=O)cc(OCC(=O)N2CCN(Cc3ccc4c(c3)OCO4)CC2)c2ccccc21,-,54.9,-,-,-
C[C@]12CCC(OC(=O)CCC(=O)O)CC1=CCC1C2CC[C@]2(C)C(=O)CCC12 (stereo not given in full),-,-,-,-,-
COC1C(O)C(C)OC(OC2CCC3(C)C(CCC4C3C(O)CC3(C)C(C5=CC(=O)OC5)CCC43O)C2)C1O (stereo not given),-,.,-,17.9,-
CCC(=NCC1CCCO1)c1c(O)n(-c2ccccc2C)c(=O)[nH]c1=O (stereo not given),-,-,-,-,-
N#Cc1c(/N=C/c2c(O)n(Cc3ccco3)c(=O)[nH]c2=O)sc2c1CCCC2,18.5,-,-,-,-
CCC(C)N1CCN(C(=O)COc2ccc3ccccc3c2)CC1 (stereo not given),-,-,-,-,-
O=C(NP(=O)(N1CC1)N1CC1)c1cc(I)ccc1I,-,.,-,-,-
C[C@@H]1CN([C@@H](C)CO)C(=O)CCCn2nncc2CO[C@H]1CN(C)C(=O)Oc1cccc2ccccc12,-,.,-,-,-
CC12CCC(O)CC1CCC1C2CCC2(C)C(C3=CC(=O)OC3)C(O)CC12O (stereo not given),-,.,-,12.7,-
CCOC(=O)[C@]12Cc3c(cc(OC)c(OC)c3OC)[C@H]1N(C1CCCCC1)C(=O)c1ccccc12,-,.,.,.,.
CC12CCC(O)CC1CCC1C2CCC2(C)C(C3=CC(=O)OC3)CCC12O (stereo not given),-,.,-,28.1,-
C[C@]12CC[C@H](O)C[C@H]1CC[C@@H]1[C@@H]2C[C@@H](O)[C@]2(C)[C@@H](C3=CC(=O)OC3)CC[C@]12O,-,-,-,23.9,-
CC12CC1(C)C(=O)N(c1cc(Cl)cc(Cl)c1)C2=O (stereo not given),-,.,-,-,-
FC(F)(F)c1ccc2c(c1)ncn2C1CCN(Cc2nnnn2C2CCCCC2)CC1,-,55.6,-,-,-
